The values that follow come from ChEMBL document CHEMBL2346522, “Rational design of apoptosis signal-regulating kinase 1 inhibitors: discovering novel structural scaffold” (Eur J Med Chem, 2013).

The structures appear in SMILES notation.

Test [1] deals with T1, Aurora kinase A (Homo sapiens) (UniProt O14965).
T1 sequence (whole entry): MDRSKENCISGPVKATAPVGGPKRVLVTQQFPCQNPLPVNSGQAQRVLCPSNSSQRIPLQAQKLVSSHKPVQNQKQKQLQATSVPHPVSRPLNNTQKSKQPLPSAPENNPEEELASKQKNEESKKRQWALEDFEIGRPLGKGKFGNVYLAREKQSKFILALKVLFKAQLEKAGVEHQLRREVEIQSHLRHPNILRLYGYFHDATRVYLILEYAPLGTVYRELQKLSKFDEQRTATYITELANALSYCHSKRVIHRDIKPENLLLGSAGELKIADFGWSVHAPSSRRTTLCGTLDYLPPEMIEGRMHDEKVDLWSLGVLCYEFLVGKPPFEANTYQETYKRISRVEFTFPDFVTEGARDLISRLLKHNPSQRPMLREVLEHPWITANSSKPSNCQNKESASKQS
Briefly: Inhibition of human Aurora A using Kemptide as substrate assessed as residual activity at 10 uM incubated for 10 mins prior to ATP addition measured after 20 mins by liquid scintillation counting analysis.

For test [2], the target named is Fibroblast growth factor receptor 1 (Homo sapiens) (UniProt P11362). Briefly: Inhibition of human FGFR1 using IGF-IRtide (12 to 527) as substrate assessed as residual activity at 10 uM incubated for 10 mins prior to ATP addition measured after 20 mins by liquid scintillation counting analysis.
Chain of Fibroblast growth factor receptor 1 (Homo sapiens) (P11362 22-822 limits assumed): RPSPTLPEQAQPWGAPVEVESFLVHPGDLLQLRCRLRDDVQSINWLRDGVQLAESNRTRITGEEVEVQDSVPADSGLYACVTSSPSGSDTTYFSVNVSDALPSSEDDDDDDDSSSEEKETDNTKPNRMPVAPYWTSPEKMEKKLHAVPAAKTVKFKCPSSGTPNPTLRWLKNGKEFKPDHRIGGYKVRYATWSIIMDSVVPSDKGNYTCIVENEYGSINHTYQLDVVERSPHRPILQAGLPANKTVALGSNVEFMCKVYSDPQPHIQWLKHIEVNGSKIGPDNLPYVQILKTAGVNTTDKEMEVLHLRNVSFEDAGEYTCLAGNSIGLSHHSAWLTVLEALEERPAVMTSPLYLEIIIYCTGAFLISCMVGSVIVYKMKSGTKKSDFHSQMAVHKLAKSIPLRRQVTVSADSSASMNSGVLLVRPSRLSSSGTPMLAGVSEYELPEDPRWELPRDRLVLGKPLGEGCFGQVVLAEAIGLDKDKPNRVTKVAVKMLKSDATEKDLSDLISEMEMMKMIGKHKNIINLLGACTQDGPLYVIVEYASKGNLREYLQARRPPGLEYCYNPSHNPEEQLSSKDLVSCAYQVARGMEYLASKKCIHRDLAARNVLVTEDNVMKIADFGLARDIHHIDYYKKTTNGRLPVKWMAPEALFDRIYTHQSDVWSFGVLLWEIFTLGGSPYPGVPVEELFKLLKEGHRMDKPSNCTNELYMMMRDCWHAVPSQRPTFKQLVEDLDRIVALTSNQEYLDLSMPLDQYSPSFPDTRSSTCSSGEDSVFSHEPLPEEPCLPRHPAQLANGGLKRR
For test [3], the target named is T2, Mitogen-activated protein kinase kinase kinase 5 (Homo sapiens) (UniProt Q99683).
T2 sequence (whole entry): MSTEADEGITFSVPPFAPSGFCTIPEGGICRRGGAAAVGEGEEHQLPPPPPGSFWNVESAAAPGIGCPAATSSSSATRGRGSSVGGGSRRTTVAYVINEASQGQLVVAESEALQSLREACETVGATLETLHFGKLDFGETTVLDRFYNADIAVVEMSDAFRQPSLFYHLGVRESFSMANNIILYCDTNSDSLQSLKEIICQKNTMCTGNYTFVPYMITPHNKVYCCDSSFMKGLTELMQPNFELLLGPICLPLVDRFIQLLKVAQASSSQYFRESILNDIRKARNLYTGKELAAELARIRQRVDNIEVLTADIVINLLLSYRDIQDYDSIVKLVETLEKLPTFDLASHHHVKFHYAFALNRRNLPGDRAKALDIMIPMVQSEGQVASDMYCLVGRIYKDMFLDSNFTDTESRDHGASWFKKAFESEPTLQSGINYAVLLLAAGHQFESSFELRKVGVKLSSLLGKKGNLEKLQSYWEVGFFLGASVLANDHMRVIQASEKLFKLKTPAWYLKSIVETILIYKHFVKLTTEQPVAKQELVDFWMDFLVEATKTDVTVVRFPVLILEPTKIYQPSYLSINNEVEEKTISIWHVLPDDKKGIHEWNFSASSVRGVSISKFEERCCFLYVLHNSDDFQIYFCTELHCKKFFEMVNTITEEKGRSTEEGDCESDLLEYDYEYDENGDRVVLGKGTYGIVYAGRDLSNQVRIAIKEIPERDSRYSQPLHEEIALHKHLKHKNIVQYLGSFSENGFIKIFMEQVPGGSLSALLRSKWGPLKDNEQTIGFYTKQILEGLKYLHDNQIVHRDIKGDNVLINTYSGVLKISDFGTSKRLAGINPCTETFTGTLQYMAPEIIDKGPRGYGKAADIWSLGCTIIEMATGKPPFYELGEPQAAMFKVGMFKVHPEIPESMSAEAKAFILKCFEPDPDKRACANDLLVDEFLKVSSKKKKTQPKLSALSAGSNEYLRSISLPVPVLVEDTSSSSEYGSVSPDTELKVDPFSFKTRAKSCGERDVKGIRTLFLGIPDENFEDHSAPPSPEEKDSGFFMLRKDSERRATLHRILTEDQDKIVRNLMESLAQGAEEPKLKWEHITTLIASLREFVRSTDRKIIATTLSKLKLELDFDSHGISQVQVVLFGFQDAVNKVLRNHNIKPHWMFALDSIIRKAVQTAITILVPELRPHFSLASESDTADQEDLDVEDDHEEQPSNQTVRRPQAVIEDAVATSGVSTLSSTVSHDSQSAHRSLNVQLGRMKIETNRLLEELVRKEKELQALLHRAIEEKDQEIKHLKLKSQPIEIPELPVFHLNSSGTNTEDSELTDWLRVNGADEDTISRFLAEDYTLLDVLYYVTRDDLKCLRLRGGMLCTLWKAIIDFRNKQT
Nature of the test: Inhibition of human ASK1 using MBP as substrate assessed as residual activity at 10 uM incubated for 10 mins prior to ATP addition measured after 20 mins by liquid scintillation counting analysis.

The target of test [4] is Casein kinase II (Homo sapiens) (UniProt P67870+P68400+P19784). Nature of the test: Inhibition of human CK2 using RRRDDDSDDD as substrate assessed as residual activity at 10 uM incubated for 10 mins prior to ATP addition measured after 20 mins by liquid scintillation counting analysis. It counts as protein-complex assay.
Test [5] has as its target T3, Mitogen-activated protein kinase kinase kinase 5 (Homo sapiens, UniProt Q99683).
T3 sequence (Q99683 whole entry): T2 sequence (whole entry)
Briefly: Competitive inhibition of human ASK1 using MBP as substrate incubated for 10 mins prior to ATP addition measured after 20 mins by Lineweaver-Burk plot analysis. A digest of the protocol: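 ASK1 activity with MBP substrate and γ-³²P-ATP. Enzyme and substrate sit in MOPS pH 7.2 buffer (EGTA, EDTA, DTT, BSA, β-glycerophosphate). Inhibitor from a DMSO stock is pre-mixed with them on ice for 10 min. The reaction starts with ATP/MgCl₂. Substrate concentration curves are run at several inhibitor levels, in triplicate, and analysed by Lineweaver–Burk linearized plots.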

Test [6] has as its target Mitogen-activated protein kinase 10 (Homo sapiens) (UniProt P53779). Nature of the test: Inhibition of human JNK3 using JNK3tide as substrate assessed as residual activity at 10 uM incubated for 10 mins prior to ATP addition measured after 20 mins by liquid scintillation counting analysis.
In test [7] the target is Angiopoietin-1 receptor (Homo sapiens) (UniProt Q02763). Briefly: Inhibition of human Tie2 using TK substrate 2 as substrate assessed as residual activity at 10 uM incubated for 10 mins prior to ATP addition measured after 20 mins by liquid scintillation counting analysis.
Chain of Angiopoietin-1 receptor (Homo sapiens) (Q02763 whole entry): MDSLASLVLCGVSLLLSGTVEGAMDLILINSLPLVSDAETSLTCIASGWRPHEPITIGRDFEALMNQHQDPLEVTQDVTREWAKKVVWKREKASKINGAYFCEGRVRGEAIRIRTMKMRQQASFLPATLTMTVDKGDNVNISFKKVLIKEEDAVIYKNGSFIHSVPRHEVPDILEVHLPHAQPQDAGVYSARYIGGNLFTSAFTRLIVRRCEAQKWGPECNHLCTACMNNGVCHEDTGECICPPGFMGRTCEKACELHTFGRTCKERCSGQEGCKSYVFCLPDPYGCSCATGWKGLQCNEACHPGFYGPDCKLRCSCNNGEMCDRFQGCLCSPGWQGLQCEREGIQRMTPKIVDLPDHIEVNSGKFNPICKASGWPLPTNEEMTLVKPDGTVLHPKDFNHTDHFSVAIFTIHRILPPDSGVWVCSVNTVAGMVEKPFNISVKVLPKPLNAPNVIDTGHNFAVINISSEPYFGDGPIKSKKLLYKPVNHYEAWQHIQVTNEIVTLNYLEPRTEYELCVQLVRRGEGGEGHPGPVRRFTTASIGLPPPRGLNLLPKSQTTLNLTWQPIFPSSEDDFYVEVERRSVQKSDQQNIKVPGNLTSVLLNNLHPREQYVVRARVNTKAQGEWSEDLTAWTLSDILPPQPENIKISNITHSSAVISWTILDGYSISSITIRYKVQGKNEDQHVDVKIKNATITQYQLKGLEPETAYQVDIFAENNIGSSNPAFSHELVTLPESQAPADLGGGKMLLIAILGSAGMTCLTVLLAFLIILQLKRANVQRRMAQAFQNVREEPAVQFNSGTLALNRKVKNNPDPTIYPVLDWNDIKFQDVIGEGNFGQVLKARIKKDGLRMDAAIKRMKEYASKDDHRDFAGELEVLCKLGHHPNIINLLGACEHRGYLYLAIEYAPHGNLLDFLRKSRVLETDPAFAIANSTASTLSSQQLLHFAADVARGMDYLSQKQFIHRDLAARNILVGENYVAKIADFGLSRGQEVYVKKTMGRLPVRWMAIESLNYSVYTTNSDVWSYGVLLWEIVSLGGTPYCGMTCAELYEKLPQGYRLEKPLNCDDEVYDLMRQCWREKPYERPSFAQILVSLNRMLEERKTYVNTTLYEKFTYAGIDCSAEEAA
The target in test [8] is Hepatocyte growth factor receptor (Homo sapiens) (UniProt P08581). Nature of the test: Inhibition of human HGFR using KKKSPGEYVNIEFG as substrate assessed as residual activity at 10 uM incubated for 10 mins prior to ATP addition measured after 20 mins by liquid scintillation counting analysis.
Chain of Hepatocyte growth factor receptor (Homo sapiens) (P08581 whole entry): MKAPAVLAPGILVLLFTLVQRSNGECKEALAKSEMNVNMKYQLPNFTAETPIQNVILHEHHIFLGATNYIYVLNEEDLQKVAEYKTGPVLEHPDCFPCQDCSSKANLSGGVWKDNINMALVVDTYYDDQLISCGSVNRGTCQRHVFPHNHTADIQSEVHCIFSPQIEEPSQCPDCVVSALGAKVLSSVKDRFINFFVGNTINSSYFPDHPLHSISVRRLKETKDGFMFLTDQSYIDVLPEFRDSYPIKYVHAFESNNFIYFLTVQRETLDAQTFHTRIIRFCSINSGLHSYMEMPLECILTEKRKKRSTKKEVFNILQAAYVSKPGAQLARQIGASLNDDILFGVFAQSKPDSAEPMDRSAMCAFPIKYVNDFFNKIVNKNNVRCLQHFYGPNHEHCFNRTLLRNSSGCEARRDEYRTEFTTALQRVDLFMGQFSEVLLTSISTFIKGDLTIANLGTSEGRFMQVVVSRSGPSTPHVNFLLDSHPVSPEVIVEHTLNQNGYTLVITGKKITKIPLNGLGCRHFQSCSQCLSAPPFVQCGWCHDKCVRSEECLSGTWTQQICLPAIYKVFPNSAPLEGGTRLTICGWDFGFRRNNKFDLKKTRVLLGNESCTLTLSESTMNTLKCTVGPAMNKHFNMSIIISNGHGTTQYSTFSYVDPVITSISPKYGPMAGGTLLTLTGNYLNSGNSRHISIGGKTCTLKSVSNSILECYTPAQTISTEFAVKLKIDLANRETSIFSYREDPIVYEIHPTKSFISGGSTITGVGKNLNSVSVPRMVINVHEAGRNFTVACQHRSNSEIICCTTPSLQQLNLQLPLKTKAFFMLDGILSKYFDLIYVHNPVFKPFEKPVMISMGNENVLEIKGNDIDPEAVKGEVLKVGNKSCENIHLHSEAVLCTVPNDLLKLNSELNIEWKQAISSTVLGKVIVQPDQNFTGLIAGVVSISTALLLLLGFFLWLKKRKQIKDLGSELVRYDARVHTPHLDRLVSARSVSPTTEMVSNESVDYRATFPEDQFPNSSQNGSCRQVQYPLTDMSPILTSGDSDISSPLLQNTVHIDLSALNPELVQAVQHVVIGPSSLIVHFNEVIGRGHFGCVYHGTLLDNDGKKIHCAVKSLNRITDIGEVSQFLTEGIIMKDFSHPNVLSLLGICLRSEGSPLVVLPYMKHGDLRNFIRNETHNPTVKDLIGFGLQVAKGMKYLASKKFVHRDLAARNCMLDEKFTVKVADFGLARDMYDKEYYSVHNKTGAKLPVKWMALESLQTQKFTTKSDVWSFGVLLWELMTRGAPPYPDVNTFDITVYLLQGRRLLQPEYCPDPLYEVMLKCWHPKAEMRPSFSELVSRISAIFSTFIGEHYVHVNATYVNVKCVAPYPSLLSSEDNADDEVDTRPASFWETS
Test [9] deals with T3, Mitogen-activated protein kinase kinase kinase 5. Nature of the test: Inhibition of human ASK1 using MBP as substrate incubated for 10 mins prior to ATP addition measured after 20 mins by liquid scintillation counting analysis. A digest of the protocol: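 Inhibitor added from a DMSO stock is incubated with enzyme on ice for 10 min. The reaction is started with ATP plus MgCl₂ in MOPS pH 7.2, and labeled and unlabeled ATP are combined.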

Chain of Mitogen-activated protein kinase 10 (Homo sapiens) (P53779 whole entry): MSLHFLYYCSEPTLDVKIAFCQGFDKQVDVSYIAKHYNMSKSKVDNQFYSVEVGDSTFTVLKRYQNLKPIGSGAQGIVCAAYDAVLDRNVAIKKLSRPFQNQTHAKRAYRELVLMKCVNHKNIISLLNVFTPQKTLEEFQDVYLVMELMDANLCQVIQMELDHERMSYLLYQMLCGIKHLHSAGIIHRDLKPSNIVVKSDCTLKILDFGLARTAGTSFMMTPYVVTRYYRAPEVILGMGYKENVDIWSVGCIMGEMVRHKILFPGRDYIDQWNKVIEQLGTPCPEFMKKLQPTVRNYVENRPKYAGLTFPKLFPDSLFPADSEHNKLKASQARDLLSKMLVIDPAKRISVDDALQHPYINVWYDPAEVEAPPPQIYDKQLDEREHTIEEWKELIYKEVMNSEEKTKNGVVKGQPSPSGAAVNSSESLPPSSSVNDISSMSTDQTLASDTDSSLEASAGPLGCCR

Regarding `CC(C(=O)O)N1C(=O)/C(=C/c2ccc(-c3ccc(Cl)c(Cl)c3)o2)SC1=S` (centres undefined), the Activity is 14% in test [1]; 88% in [2]; 3% in test [3]; 34% in test [4]; 46% in test [6]; 29% in [7]. Moreover, the Activity in test [8] was found to be 65%. Besides, in [5], affinity was put at a Ki of 0.34 µM. Moreover, the IC50 in test [9] is 0.65 µM.
